Results collected from several papers.
Compare with care: the assays were run in different laboratories.
Organism: Staphylococcus aureus
Effect on: microbial growth

SMILES | assay | test system | conditions | MIC
Clc1ccc(-c2nc3ccccc3[nH]2)cc1Cl | broth dilution | ATCC29213 MSSA |  | 32 µg/mL
COc1cccc(OC)c1C(=O)N[C@@H]1C(=O)N2[C@@H]1SC(C)(C)[C@@H]2C(=O)O | broth dilution | 25923 |  | 3.13 µM
O=C(Nc1ccc(Nc2ccccc2)cc1)Nc1ccc(Cl)c(C(F)(F)F)c1 |  | NCTC8325 | 24 h | 3 µM
Cc1ccc2nc(-c3ccc4c(c3)OCO4)[nH]c2c1 | broth dilution | ATCC29213 MSSA |  | 256 µg/mL
CN[C@H](CC(C)C)C(=O)N[C@H]1C(=O)N[C@@H](CC(N)=O)C(=O)N[C@H]2C(=O)N[C@H]3C(=O)N[C@H](C(=O)N[C@H](C(=O)O)c4cc(O)cc(O)c4-c4cc3ccc4O)[C@H](O)c3ccc(c(Cl)c3)Oc3cc2cc(c3O[C@@H]2O[C@H](CO)[C@@H](O)[C@H](O)[C@H]2O[C@H]2C[C@](C)(N)[C@H](O)[C@H](C)O2)Oc2ccc(cc2Cl)[C@H]1O | broth dilution | CCARM3090 |  | 0.5 µg/mL
O=C1NC(=S)S/C1=C\c1ccc(-c2ccc(N(c3ccccc3)c3ccccc3)cc2)cc1 | broth dilution | ATCC43300 |  | 250 µg/mL
O=C(O)c1cn(C2CC2)c2cc(N3CCNCC3)c(F)cc2c1=O |  | NCTC8325 |  | 0.75 µM
C[C@@H](O)[C@H]1C(=O)N2C(C(=O)O)=C(S[C@@H]3CN[C@H](C(=O)N(C)C)C3)[C@H](C)[C@H]12 | broth dilution | KCTC1621 | 16 h | 8 µM
COc1c(C)c(OS(=O)(=O)c2ccc3ccccc3c2)c(C)c(O)c1C(=O)/C=C/c1ccccc1 | broth dilution | ATCC25923 |  | 2500 µg/mL
C=CC1(C)CC(OC(=O)CSc2nc3ccccc3s2)C2(C)C(C)CCC3(CCC(=O)C32)C(C)C1O (stereo not drawn) |  |  |  | 0.5 µg/mL
COc1cc(Cc2cnc(N)nc2N)cc(OC)c1OC | broth dilution |  | 24 h | 2 µg/mL
Cc1cc(/C=C2\Sc3ccccc3N2CCCN2CCC(C)CC2)c2ccccc2[n+]1C.[I-] | broth dilution | ATCCBAA44 |  | 1 µg/mL
O=C1NC(=S)N/C1=C\c1ccc(-c2ccc(N(c3ccccc3)c3ccccc3)cc2)cc1 | broth dilution | ATCC43300 |  | > 1000 µg/mL
CCN(CCO)CCCOc1ccc2c(Nc3cc(CC(=O)Nc4cccc(F)c4)[nH]n3)ncnc2c1 |  | NCTC8325 |  | > 30 µM
Cc1ccc2nc(-c3cccc([N+](=O)[O-])c3)[nH]c2c1 | broth dilution | ATCC29213 MSSA |  | 64 µg/mL
CC1(COc2ccc3c(c2)ncn3-c2ccc3cccc(N4CCC(N)CC4)c3n2)COC1 |  | NCTC8325 |  | > 30 µM
CC(C)Oc1c(NC(=O)c2ccc(NC(=O)[C@H](CC(N)=O)NC(=O)c3ccc(NC(=O)c4ccc([N+](=O)[O-])cc4)cc3)cc2)ccc(C(=O)Nc2ccc(C(=O)O)c(F)c2)c1O |  | ATCC29213 |  | 2 µg/mL
Cc1cc(Nc2nc(N[C@@H](C)c3ncc(F)cn3)ncc2Cl)n[nH]1 |  | NCTC8325 |  | > 30 µM
CC(C)Oc1c(N)ccc(C(=O)Nc2ccc(C(=O)N[C@@H](CC(N)=O)C(=O)Nc3ccc(C(=O)Nc4ccc(C(=O)Nc5ccc(C(=O)O)cc5)c(O)c4OC(C)C)cc3)cc2)c1O |  | ATCC29213 |  | > 64 µg/mL
CNC(=O)c1cc(Sc2ccc(NC(=O)Nc3ccc(Cl)c(C(F)(F)F)c3)cc2)ccn1 |  | NCTC8325 | 24 h | 1 µM
CSc1nc(Cl)cc(Sc2nnc(-c3cc(C(F)(F)F)cc(C(F)(F)F)c3)[nH]2)n1 |  | 83254 |  | 2.1 µM
